pIC50: −log10 of the molar value. Calls of active or inactive are those of the source. The rule behind the calls is not given here.

A short description of data set [1]: Cytotoxicity against mouse P3X63Ag assessed as reduction in cell viability at 50 uM after 3 hrs by MTT assay relative to control. The method, boiled down:
(§1)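 P3X63Ag murine myeloma cells were grown in DMEM-F12 with 10% FCS at 37°C, 5% CO2. For the assay they were plated in serum-free DMEM-F12 and exposed to compounds for 3, 6 or 20 h. After a PBS wash, cells got MTT for 3 h and crystals were dissolved in DMSO. Absorbance was read at 450 nm (620 nm reference), and viability calculated as 100×At/Ac versus untreated cells.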

Data set [2] is described as follows: Cytotoxicity against mouse P3X63Ag assessed as reduction in cell viability at 50 uM after 6 hrs by MTT assay relative to control. Put shortly: as §1
In general terms: Tetrazolium dyes change colour on reduction, which living cells bring about.

Data set [3] is described as follows: (§2) Inhibition of recombinant Escherichia coli M1 aminopeptidase using Leu-pNA as substrate preincubated for 15 mins followed by substrate addition. The method, boiled down: (§3)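 Recombinant ePepN (partially purified by ion exchange) or porcine kidney cortex microsomal APN was pre-incubated 15 min at 25°C with inhibitor in DMSO (final ≤2% v/v), then 75 μM Leu-pNA (~1 KMapp) was added. Buffer was 50 mM Tris-HCl pH 8.0. A405 was read every 15 s for 3 min. Doses were double serial dilutions over 0.781–100 μM, and IC50 came from a logistic fit of residual activity (vi/v0); at least triplicate.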

The subject of data set [4] is Escherichia coli. The description is as §2. Put shortly: as §3
The nature of data set [5]: Inhibition of M1 aminopeptidase in porcine kidney cortex microsomes using Leu-pNA as substrate preincubated for 15 mins followed by substrate addition. Further details: species or system Sus scrofa.
Data set [6] can be described thus: Selectivity index, ratio of IC50 for M1 aminopeptidase in porcine kidney cortex microsomes to IC50 for recombinant Escherichia coli M1 aminopeptidase.
Data set [7] is described as follows: Haemolytic activity in human erythrocytes assessed as induction of hemolysis at 100 uM after 20 hrs relative to control. It is filed as cell-based, Erythrocyte. The conditions noted are these: read-out: Activity. Put shortly:
(§4)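 Fresh human red blood cells were washed and resuspended in 145 mM NaCl, 10 mM Tris-HCl pH 7.4, adjusted so full lysis with Na2CO3 gives A540 ≈0.7. Cells were incubated with compounds for 3, 6 or 20 h, with untreated and 1% DMSO controls. Supernatant haemoglobin was measured after centrifugation.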

Data set [8] deals with Erythrocyte. The data set can be described thus: Haemolytic activity in human erythrocytes assessed as induction of hemolysis after 3 hrs. The data set is classed as cell-based. Put shortly: as §4
Data set [9] deals with Erythrocyte. The data set is described as follows: Haemolytic activity in human erythrocytes assessed as induction of hemolysis after 6 hrs. It is filed as cell-based. Put shortly: as §4
Data set [10] relates to Erythrocyte. The data set can be described thus: Haemolytic activity in human erythrocytes assessed as induction of hemolysis after 20 hrs. The data set is classed as cell-based. The method, boiled down: as §4
Data set [11] is described as follows: Cytotoxicity against mouse P3X63Ag assessed as reduction in cell viability at 50 uM after 20 hrs by MTT assay relative to control. Put shortly: as §1
Data set [12] is described as follows: Cytotoxicity against mouse P3X63Ag assessed as reduction in cell viability after 3 hrs by MTT assay. The method, boiled down:
as §1

Data set [13] is described as follows: Cytotoxicity against mouse P3X63Ag assessed as reduction in cell viability after 6 hrs by MTT assay. Put shortly:
as §1

A short description of data set [14]: Cytotoxicity against mouse P3X63Ag assessed as reduction in cell viability after 20 hrs by MTT assay. The method, boiled down: as §1
The subject of data set [15] is Escherichia coli. The data set is described as follows: Growth inhibition of Escherichia coli BL21 after 3 to 6 hrs by spectrophotometric analysis. It is filed as functional, organism-based. Put shortly:
(§5)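 E. coli BL21 was inoculated at 1% from an overnight culture into LB. Compounds were added at eight concentrations (0.781–100 μM) from DMSO serial dilutions, with DMSO and 200 μg/mL ampicillin controls; four replicates. Plates were held at 37°C and raised to 42°C at 6 h. A595 was read at 0, 3, 6 and 20 h and normalized to the DMSO control (100% growth).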

In data set [16] the test system is Escherichia coli. The data set can be described thus: Growth inhibition of Escherichia coli BL21 after 20 hrs by spectrophotometric analysis. The data set is classed as functional, organism-based. The conditions noted are these: BL21, BL21, 20 h. Put shortly: as §5
The subject of data set [17] is Escherichia coli. The data set is described as follows: Reversible inhibition of recombinant Escherichia coli M1 aminopeptidase using Leu-pNA as substrate preincubated for 15 mins followed by substrate addition. Put shortly: as §3

Regarding `COc1ccc(C(N[C@@H](Cc2ccc(OCc3ccccc3)cc2)C(=O)O)c2nnnn2C2CCCCC2)cc1` (some centres not stated), the figures for the Activity result in data set [1], in data set [2] and in data set [11] were “<= 60%”, “<= 50%” and “<= 50%”, respectively. Besides, the pIC50 was 5.85 in data set [3]; 2.80 in data set [5]; less than 4.00 in data set [12]; 4.00 in data set [13]; 4.00 in data set [14]; more than 4.30 in the data set on Escherichia coli [15]. In the data set with Escherichia coli [16], this compound had a negative-log IC50 (pIC50) of more than 4.00. Moreover, the inhibition result with Escherichia coli [4] is “Dose-dependent effect”. Further, the Ratio IC50 in data set [6] turned out to be 1130. In [7], the hemolysis at 20 h, 100 µM is 40%. For the same compound, the figures for the HC20 in the data set with Erythrocyte [8], in the data set with Erythrocyte [9] and with Erythrocyte [10] were more than 100 µM, 70 µM and 65 µM, respectively. Moreover, the inhibition entry in the data set on Escherichia coli [17] was “Active”.

A word on the pIC50: it is −log10 of the IC50, conventionally taken in molar units.
